Results reported in ChEMBL document CHEMBL4513216, “Probing the Open Global Health Chemical Diversity Library for Multistage-Active Starting Points for Next-Generation Antimalarials” (ACS Infect Dis, 2020).

Test: Toxicity liver stage against HepG2, at 10uM
Type: cell-based
Set-up: test concentration 10 uM, cell line HepG2-A16-CD81EGFP
Details: human, HepG2-A16-CD81EGFP cells; read-out: INHIBITION
Outline: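 Uninfected HepG2-A16-CD81EGFP cells, 3 × 10^3 per well, 1536-well, plated on prespotted compound at 10 μM final, parasite-free screening media added to match infected plates; puromycin 10 μM positive, DMSO 0.5% negative; run in parallel with 48 h PbLuc assay at 37 °C, 5% CO2; viability by CellTiter-Glo luminescence, normalized to controls.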

SMILES | cytotoxicity at 10 µM [%]
COCc1cc(N2C[C@@H](C)[C@](O)(C3CC3)C2)ncn1 | 3.73
CCOC(=O)N1CCN(Cc2ccc(OCc3nccn3C)cc2)CC1 | -9.34
Cc1n[nH]c(C)c1NC(=O)c1cccc(OCC(F)(F)F)n1 | -6.83
NC(=O)CN1CCCN(C(=O)c2ccn(-c3cccc(F)c3)n2)CC1 | 14.3
O=S(=O)(NC1CCCCC12OCCO2)c1ccc2c(c1)OCCO2 (centres undefined) | -0.839
CS(=O)(=O)NCCCN1CCCCC1c1cc2ccccc2[nH]1 (centres undefined) | -10.6
CC(CO)NC(=O)c1ccc2[nH]/c(=N\S(C)(=O)=O)sc2c1 (centres undefined) | -3.24
COCC1COCCC12CCN(C(=O)CCc1ccccc1C)CC2 (centres undefined) | -1.52
CN(C)C(=O)N1CCC2(CC(=O)N(c3ccc4c(c3)OCO4)C2)C1 (centres undefined) | 8.04
O=C(O)c1cc(S(=O)(=O)Nc2cc(F)ccc2F)cc2c1OCCO2 | -7.42
Cc1ccc(C(=O)Nc2ccc(N3CCCC3)cn2)cc1C | 26.9
Cc1cc(CCC(=O)N(C)C)nc(C2CCCCN2)n1 (centres undefined) | -2.39
COCc1nn(Cc2ccc(Br)s2)c(=O)o1 | 1.99
O=C(c1ccccn1)N1C[C@@H]2OCC(=O)N(CC3CCCCC3)[C@@H]2C1 | -2.86
CCN(Cc1ccoc1)C(C(N)=O)c1cccc(Br)c1 (centres undefined) | 2.34
Cc1nnc(SCC(=O)N2CCc3[nH]nc(C4CCC4)c3C2)o1 | -7.09
CNc1ccc(C2CN(c3nc(C)cc(C)n3)CCO2)nc1 (centres undefined) | 0.575
CN1CCCN(C(=O)c2ccn3ccnc3c2)CC1 | -2.38
CO[C@@H]1CCN(S(=O)(=O)c2cn(C)cn2)[C@H]1Cc1ccccc1 | 7.13
CCc1nc(CN(C(C)=O)C2CCN(CC3CCOCC3)C2)no1 (centres undefined) | -3.84
CS(=O)(=O)N1CCc2c(nnn2CC2CC2)C1COCC1CC1 (centres undefined) | -3.15
CCn1cc(C(=O)Nc2ccc(C)cc2C(=O)OC)cn1 | 5.47

SMILES | cytotoxicity at 10 µM [%]
CCCc1cc(C(=O)Nc2nc(SC)ns2)[nH]n1 | -19.3
O=C(O)CCc1cc2n(n1)CCN(Cc1ccc3[nH]ccc3c1)C2 | -2.32
C[C@H]1CN(c2ccccn2)C[C@@]12CCN(c1cccnc1)C2=O | -2.62
c1ccc2c(c1)nnn2CCCNC1CCOC2(CCOCC2)C1 (centres undefined) | -4.66
Cc1ccc(F)c(C(=O)Nc2c(C(N)=O)n[nH]c2C)c1 | -0.587
c1cnn(Cc2ccc(CN3CCC4(CCNCC4)C3)cc2)c1 | -15.6
Cc1cccc(COc2ccc(C(C)N)cc2)c1 (centres undefined) | -1.79
CC(C(=O)NCc1ccnc(N2CCN(C)CC2)c1)n1cccn1 (centres undefined) | -10.2
COc1ccc2c(c1)OCC(C(=O)NCc1ncc3c(n1)CCC3)C2 (centres undefined) | 2.15
Cc1nc(COc2ccc(S(=O)(=O)N(C)C)cc2)sc1C | -1.13
CCC(=O)N1CCC(Cc2ccccc2-c2cccc(C)c2)(C(N)=O)C1 (centres undefined) | -27.5
Cc1ccc(CN2C(=O)CCC2C(=O)Nc2cnn(C)c2)o1 (centres undefined) | -3.72
CC(=O)N1CCC(NC(=O)N(C)Cc2c(C)noc2C)CC1 | -6.33
CNC(=O)c1cccc(CCNC2CCSc3ccccc32)c1 (centres undefined) | 3.42
O=C(COc1ccc(C(F)(F)F)cc1)N1CCOCC1c1ncon1 (centres undefined) | -12.5
CCc1noc(CN(CCc2ccccc2)C2CCN(C)CC2)n1 | 0.15
COc1cccc(-c2noc(C3CCN(Cc4ccc(C)cc4)C3)n2)c1 (centres undefined) | -5.89
CC(NC(=O)c1ccc2c(c1)OCC(=O)N2)c1ccccc1F (centres undefined) | -4.42
O=C(O)[C@@H]1OCC(=O)N(Cc2cccc(Cl)c2)[C@@H]1c1ccccc1 | 3.94
CN(Cc1ccccn1)C(=O)[C@]12COC[C@H]1CN(Cc1cnn(C)c1)C2 | -9.74
O=C([C@H]1CN(Cc2cccnc2)C[C@H]2OCC[C@@H]12)N1CCCO1 | 8.98
Cc1nc2cc(NCc3cnn(C)c3)ccc2n1C | 13.1

SMILES | cytotoxicity at 10 µM [%]
CN1CCN(Cc2nc3ccccc3[nH]2)[C@H]2CS(=O)(=O)C[C@H]21 | 20.5
O=C(CCn1c(C(F)F)cc2cccnc21)NC1CC1 | -1.71
Cc1cc(C)n(CC2CN(CC(=O)NC3CCOCC3)CCO2)n1 (centres undefined) | -11.1
Cn1ccnc1C(=O)N1CCCC1c1ccc(C(=O)N2CCOCC2)s1 (centres undefined) | -155
COc1cc(-c2cnnc(NCCCOC(C)C)n2)cc(OC)c1OC | 3.51
N#CC(NC(=O)CS(=O)(=O)C1CCCC1)c1ccc(F)cc1F (centres undefined) | 3.56
CN(C)C(=O)N1CCN(Cc2cnn(C)c2)CC2(CNC(=O)C2)C1 (centres undefined) | 1.21
COc1c(CNCc2ccc3c(c2)OCO3)c(C(C)C)nn1C | 0.745
CC(C)N(C)S(=O)(=O)NCc1cccnc1N(C)C | 2.57
O=C(c1cccs1)N1CCC2(CC1)CC(Oc1ccccc1)CO2 (centres undefined) | 15.4
Cn1cccc1C(=O)N1CC[C@@]2(O)CCN(S(C)(=O)=O)C[C@H]2C1 | -10.7
CN(C(=O)CN1CCCc2cc(F)cc(F)c21)c1ccccc1 | 14.2
Cc1ccc(CN2C[C@H](OCCN(C)C)[C@H]3OCCC[C@H]32)o1 | -146
CCCN(Cc1nccn1C)C(=O)c1cnn[nH]1 | -1.21
COCC(=O)NCC1(COc2cccnc2)C[C@@H](O)[C@@H](O)C1 (some centres undefined) | 2.52
Cc1cc(CN2CCN(Cc3cnc4c(c3)c(C)nn4C)CC2)on1 | -12.6
COc1ncccc1CNCc1c(C(C)C)nn(C)c1Cl | -3.74
Cc1cc(C)nc(Nc2cncc(C3CCCN(S(C)(=O)=O)C3)n2)n1 (centres undefined) | -16.1
Cc1ccc(C(=O)N2CCC(c3n[nH]c(C4CC4)n3)CC2)cc1F | -5.5
CCOC(C)c1noc(CN(C)C(=O)c2cc3ccccn3c2)n1 (centres undefined) | 7.17
Cc1nc2n(n1)CC(NCC(=O)N(C)Cc1cccs1)CC2 (centres undefined) | -0.189
CN(Cc1ccco1)C(=O)CN1CCc2ccccc2C1 | -2.19

SMILES | cytotoxicity at 10 µM [%]
CS(=O)(=O)Cc1ccc(OCc2ccc(F)cc2)cc1 | 22.9
CC(C)NC(=O)N1CCC(c2nnc3ccc(C(=O)N(C)C)cn23)C1 (centres undefined) | 8.79
CC(C)N1CCC(N2CCCC(C(=O)NCC3(O)CCCCC3)C2)CC1 (centres undefined) | 2.59
CCN(Cc1ccc2c(c1)OCCO2)C(=O)Cn1cccnc1=O | -5.1
Cc1cc(C)n(CC(C)NCc2cnc3c(C)cccn23)n1 (centres undefined) | 1.44
CCc1nc(CN2CCN(C(=O)COCc3ccccc3)CC2)no1 | 2.41
Cc1cnc(C(=O)NCc2ccc3c(c2)CCCN3C)cn1 | -4.92
O=C(NCC(O)c1ccc(F)c(F)c1)c1ccccc1F (centres undefined) | -3
COCc1nc(CNC(=O)C(C)n2ccnc2C(C)C)no1 (centres undefined) | -0.376
N#Cc1ccc(F)c(CN2CCCC2Cn2cccn2)c1 (centres undefined) | -7.69
CN1CC(NC(=O)Cc2csc(C(C)(C)C)n2)CCC1=O (centres undefined) | 1.82
O=S(=O)(NCCn1ccc(-c2ccccn2)n1)C1CC1 | -1.04
CCCn1cc(Cl)c(C(=O)N2C[C@@H](O)[C@H](NC(C)=O)C2)n1 | -0.255
O=C(c1cc2c([nH]c1=O)CCC2)N1CCCCC1c1cccc(F)c1 (centres undefined) | -6.22
CCC1c2ccccc2CCN1CCNS(C)(=O)=O (centres undefined) | 5.56
Cc1cnn(CCNC(C)c2nnc(-c3ccccc3)o2)c1 (centres undefined) | -2.4
Cn1cc(CN2CCC3(CC2)CC(c2ccncc2)C(=O)N3)cn1 (centres undefined) | 1.75
CN(Cc1cc(Br)cn1C)C(=O)c1cscn1 | -0.37
CC(C)(C)c1noc(CCCC(=O)N2CCCC(c3ccn[nH]3)C2)n1 (centres undefined) | -14.2
O=C1N(CC2CC2)C(c2cncs2)NC12CCCC2 (centres undefined) | -3.84
O=C(CCCN1CCCCC1)NC(C(=O)O)c1cccc(F)c1 (centres undefined) | 1.91
c1cc2c(cc1CN1CC[C@H]3[C@H]1CCN3CC1CC1)OCO2 | 1.67

SMILES | cytotoxicity at 10 µM [%]
Cc1cc(CN2CCCC2c2c(C)nn(C)c2Cl)on1 (centres undefined) | -4.77
CCS(=O)(=O)N1CCC(NCC2CNc3cc(C)nn3C2)CC1 (centres undefined) | 0.286
O=C(c1ccc(=O)[nH]n1)N1CC(c2nc(Cc3ccccc3)no2)C1 | -19.3
O=C(Cn1cnc(-c2cccs2)cc1=O)Nc1cccnc1 | -3.69
CC(C)C1CCC(N2CCN(CCS(C)(=O)=O)CC2)CC1 (centres undefined) | 7.23
COCCOc1cc(C)ccc1NC(=O)N(C)Cc1cnn(C)c1 | -9.5
CCN1C[C@H]2N(c3ncccn3)CCC[C@@]2(C(=O)NCC2CC2)C1 | -97.3
Cc1ccccc1CN1CCOC(c2nccc(CN(C)C)n2)C1 (centres undefined) | -9.19
O=C(c1ccncn1)N1C[C@@H]2CN(Cc3cccnc3)CCO[C@@H]2C1 | 7.61
O=C(NCCCn1ccnc1)c1cccnc1OCC(F)(F)F | 6.58
Cc1cnn(CC2CCCN2C(=O)c2ccc3c(c2)nnn3C)c1 (centres undefined) | 18.4
COc1cc(C)ccc1OCC(=O)NS(=O)(=O)c1cc(F)ccc1F | 2.15
CNS(=O)(=O)c1ccc(CNC(=O)N(CC(C)C)C(C)C)cc1 | 4.5
COc1cc(C)sc1C(=O)N1CC(c2cccnc2)C1 | -8.97
CCCc1noc(C(C)S(=O)(=O)Cc2nc(C3CC3)no2)n1 (centres undefined) | -9.02
CC(=O)NC[C@H]1C[C@@H]2CCN1C[C@@H]2c1cc(-c2cccs2)nn1C | -7.99
O=c1ccn([C@H]2CCN(Cc3ncc[nH]3)CC[C@@H]2O)c(=O)[nH]1 | 13
COc1ccc(OCCN(C)C(=O)NC(C)c2nncn2C)cc1 (centres undefined) | 1.08
Cc1ccc(CN2C[C@H](O)C[C@H]2c2nc(-c3ccc(F)cc3)no2)cc1 | -0.456
Cc1ccc(CN2CC[C@H]3C(=O)N(Cc4cccnc4)CCO[C@H]3C2)o1 | -88.7
O=C1CNc2ncnc(N3CCN(Cc4ccccc4)CC3)c2N1 | 9.76
